# Measured values: ChEMBL document CHEMBL3407398, “Comparison between loureirin A and cochinchinenin C on the interaction with human serum albumin” (Eur J Med Chem, 2015)
# Key:
# Conditions in all cases: isolated protein; call rule not given here
# [1] = target: T1, Albumin (Homo sapiens, UniProt P02768); assay: Binding affinity to human serum albumin by UV-vis spectrophotometry; type: ADME
# In short: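 UV-vis absorption titration at room temperature in a 10 mm quartz cuvette. HSA was held at 1.5 × 10^-6 M while ligand was varied 0–18 × 10^-6 M, and absorbance change at 280 nm was followed. Spectra of ligand alone at 1.5 × 10^-6 M were also recorded.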
# [2] = target: T1, Albumin; assay: Binding affinity to human serum albumin assessed as enthalpy change at 300K by thermodynamic analysis; type: ADME
# In short: (§1)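 Fatty-acid-free HSA, 1.5 × 10^-6 M in 0.1 M Tris-HCl pH 7.4 / 0.1 M NaCl, was titrated with ligand from ethanol stock and equilibrated 5 min per addition. Emission was read 300–450 nm (excitation 280 nm) at 300, 305 and 310 K. Binding constants came from the quenching data across these temperatures, and thermodynamic parameters from their temperature dependence.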
# [3] = target: T1, Albumin; assay: Binding affinity to human serum albumin assessed as quenching constant at 310K by fluorescence spectroscopy; type: ADME
# In short: (§2)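 Fatty-acid-free HSA, 1.5 × 10^-6 M in 0.1 M Tris-HCl pH 7.4 with 0.1 M NaCl, titrated with ligand from ethanol stock. Each addition equilibrated 5 min. Emission recorded 300–450 nm with excitation at 280 nm, at 300, 305 and 310 K. Constants taken from the linear low-concentration region of Stern-Volmer F0/F plots.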
# [4] = target: T1, Albumin; assay: Binding affinity to human serum albumin assessed as binding constant at 310K by Stem-Volmer plot; type: ADME; in short: as §1
# [5] = target: T1, Albumin; assay: Binding affinity to human serum albumin assessed as free energy change at 300K by thermodynamic analysis
# [6] = target: T1, Albumin; assay: Binding affinity to human serum albumin assessed as induction of protein conformational changes by measuring reduction in intensity along with red shift in peak 1 by three-dimensional fluorescence spectroscopy; set-up: scale not given: the % may be the effect or the level left
# In short: (§3)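 3-D fluorescence of HSA at 1.5 × 10^-6 M, alone and with ligand at a 2:1 ligand/HSA molar ratio, in Tris-HCl pH 7.4 buffer. Excitation scanned 200–480 nm in 10 nm steps, with emission recorded 220–500 nm. Changes in intensity and position of peak 1 were compared.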
# [7] = target: T1, Albumin; assay: Binding affinity to human serum albumin assessed as Stem-Volmer quenching constant at 310K by fluorescence spectroscopy; type: ADME; in short: as §2
# [8] = target: T1, Albumin; assay: Binding affinity to human serum albumin assessed as free energy change at 310K by thermodynamic analysis
# [9] = target: T1, Albumin; assay: Binding affinity to human serum albumin assessed as induction of protein conformational changes by synchronous fluorescence spectroscopy
# [10] = target: T1, Albumin; assay: Binding affinity to human serum albumin assessed as free energy change at 305K by thermodynamic analysis
# [11] = target: T1, Albumin; assay: Binding affinity to human serum albumin assessed as Stem-Volmer quenching constant at 305K by fluorescence spectroscopy; type: ADME; in short: as §2
# [12] = target: T1, Albumin; assay: Binding affinity to human serum albumin assessed as Stem-Volmer quenching constant at 300K by fluorescence spectroscopy; type: ADME; in short: as §2
# [13] = target: T1, Albumin; assay: Binding affinity to human serum albumin assessed as quenching constant at 305K by fluorescence spectroscopy; type: ADME; in short: as §2
# [14] = target: T1, Albumin; assay: Binding affinity to human serum albumin assessed as quenching constant at 300K by fluorescence spectroscopy; type: ADME; in short: as §2
# [15] = target: T1, Albumin; assay: Binding affinity to human serum albumin assessed as binding constant at 305K by Stem-Volmer plot; type: ADME; in short: as §1
# [16] = target: T1, Albumin; assay: Binding affinity to human serum albumin assessed as binding constant at 300K by Stem-Volmer plot; type: ADME; in short: as §1
# [17] = target: T1, Albumin; assay: Binding affinity to human serum albumin assessed as induction of protein conformational changes by measuring reduction in intensity along with blue shift in peak 1 by three-dimensional fluorescence spectroscopy; set-up: scale not given: the % may be the effect or the level left; in short: as §3
# T1 sequence (P02768 whole entry): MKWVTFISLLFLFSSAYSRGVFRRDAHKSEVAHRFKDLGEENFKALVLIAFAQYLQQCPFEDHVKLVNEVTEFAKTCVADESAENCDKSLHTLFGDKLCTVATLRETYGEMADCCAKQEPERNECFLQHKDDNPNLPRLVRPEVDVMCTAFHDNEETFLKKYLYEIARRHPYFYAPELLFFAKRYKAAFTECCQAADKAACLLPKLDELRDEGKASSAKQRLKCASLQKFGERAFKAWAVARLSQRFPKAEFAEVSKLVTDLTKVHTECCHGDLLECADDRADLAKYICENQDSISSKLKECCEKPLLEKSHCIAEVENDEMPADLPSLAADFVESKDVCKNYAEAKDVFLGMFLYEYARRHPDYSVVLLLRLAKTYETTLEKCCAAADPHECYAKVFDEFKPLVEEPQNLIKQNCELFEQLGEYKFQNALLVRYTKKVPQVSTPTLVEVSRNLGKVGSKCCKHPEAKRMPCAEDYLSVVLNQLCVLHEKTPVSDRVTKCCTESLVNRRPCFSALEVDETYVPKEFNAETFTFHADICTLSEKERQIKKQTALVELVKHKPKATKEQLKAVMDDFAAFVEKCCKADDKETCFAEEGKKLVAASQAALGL
Activity [1],deltaH [2] [kcal/mol],Kq [3] [×10¹² /M/s],K [4] [×10⁴ /M],deltaG [5] [kcal/mol],Activity [6] [%],KSV [7] [×10⁴ /M],deltaG [8] [kcal/mol],Activity [9],deltaG [10] [kcal/mol],KSV [11] [×10⁴ /M],KSV [12] [×10⁴ /M],Kq [13] [×10¹² /M/s],Kq [14] [×10¹² /M/s],K [15] [×10⁴ /M],K [16] [×10⁴ /M],Activity [17] [%],Compound
Active,-7.643,6.24,8.56,-6.998,28,6.24,-6.977,Active,-6.986,7.98,9.85,7.98,9.85,9.51,12.91,,COc1ccc(CCC(=O)c2ccc(O)cc2)c(OC)c1
Active,-13.37,12.15,12.32,-7.431,,12.15,-7.232,Active,-7.33,14.95,17.69,14.95,17.69,18.62,25.32,14,COc1ccc(C(CCc2ccc(O)cc2OC)c2cc(CCC(=O)c3ccc(O)cc3)c(OC)cc2O)cc1 (configuration not stated) [COCHINCHINENIN C]
